Source: ChEMBL document CHEMBL3351861, “New synthetic sulfone derivatives inhibit growth, adhesion and the leucine arylamidase APE2 gene expression of Candida albicans in vitro” (2015)

System: Candida albicans
Test: Reduction in APE2 gene expression in compound pre-treated Candida albicans CAI4 expressing delta-cph1 gene grown on human Caco2 cells monolayer at 16 ug/ml pre-treated for 2 hrs measured after 18 hrs by RT-PCR method
Format: functional, Caco-2
Summary of the method: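 Blastoconidia are pre-incubated 2 h with 16 µg/ml sulfone in RPMI. They are then washed, resuspended in RPMI and placed on Caco-2 monolayers at 37°C, with RNA taken at 6 or 18 h. Real-time RT-PCR uses SYBR Green with 250 nM primers and 60 ng cDNA: 95°C 15 min, then 45 cycles of 94°C 15 s and 60°C 1 min, plus a melt curve. APE2 is normalized to ACT1 by 2^-ΔΔCt with 90028 as calibrator; three experiments.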

**Q.** Which “fold change (FC)” value does the source give for `NNc1ccc(S(=O)(=O)C(Cl)(Br)Br)cc1[N+](=O)[O-]` here?
**A.** Its value is 4.05.
